According to the array DNA melting data of Ke et al. (doi:10.1101/2024.01.08.574731):

Experiments:
[1] = melting temperature; fluorescence melt of hairpins on a sequencing array, two-state fit, raised by 9.35 °C to match UV melts; conditions: sodium 0.088 M
Procedure, shortened: (§1)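 On a sequenced MiSeq flow cell, library hairpins with annealed Cy3 and quencher oligos were imaged for Cy3 fluorescence in 2.5 °C steps up to 60 °C, in 50 mM Na-HEPES pH 8.0, 25 mM NaCl. Normalisation used pre-quench Cy3 and control constructs. Bootstrapped two-state fits gave melting temperature and folding enthalpy, combined by inverse variance across four replicates and with fitted temperatures raised by 9.35 °C to match UV melts.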

[2] = folding enthalpy; higher = less favourable; fluorescence melt of hairpins on a sequencing array, two-state fit; conditions: sodium 0.088 M
Procedure, shortened: as §1

Sequence	Tm [1] [°C]	folding enthalpy [2] [kcal/mol]
GAGGACCCGAAAGGGCTC (((..(((....))))))	33.9	-12
GAGGACCGAAAGGTTCTC (((.(((....))).)))	59.4	-35.2
GAGGACGAAAGTCACCTC ((((((....)))..)))	36.2	-12.9
GAGGACGAAAGTCGGCTC ((((((....)))..)))	45.6	-16.7
GAGGAGCCGAAAGGCCTC (((..(((....))))))	41.9	-11.5
GAGGAGCGAAAGCTTCTC (((.(((....))).)))	57.2	-33.2
GAGGAGGGAAACCTCCTC (((((((....)))))))	65.3	-33.4
GAGGATACGAAAGTACTC (((..(((....))))))	26.8	-9.94
GAGGATGCGAAAGCACTC (((..(((....))))))	34.9	-14.2
GAGGATGGAAACATCCTC (((((((....)))))))	61.3	-49.6
GAGGATGGAAACATCTTC ((.((((....)))).))	38.1	-27.1
GAGGATGGAAACATTCTC (((.(((....))).)))	42.6	-25.5
GAGGCAGAAATGCCTC ((((((....))))))	60.7	-37.8
GAGGCCCCGAAAGGGCTC (((..(((....))))))	50.7	-14.1
GAGGCCCGAAAGGGTCTC (((.(((....))).)))	67.4	-31.6
GAGGCCGAAAGGCACTC ((((((....))).)))	54.1	-14.5
GAGGCCGAAAGGCGCCTC ((((((....)))..)))	42	-12.4
GAGGCCGAAAGGCGGCTC ((((((....)))..)))	55.9	-12.8
GAGGCCGGAAACGGCCCC (.(((((....))))).)	51.2	-6.76
GAGGCGCGAAAGCGCTC (((.(((....))))))	46.6	-7.37
GAGGCGGGAAACCGCTTC ((.((((....)))).))	51	-15.9
GAGGCTACGAAAGTACTC (((..(((....))))))	23.8	-10.2
GAGGCTGGAAACGGCTTC ((.((.(....).)).))	36.6	-20.8

Sequence	Tm [1] [°C]	folding enthalpy [2] [kcal/mol]
GAGGGCGAAAGCCGCCTC ((((((....)))..)))	36.3	-9.67
GAGGGCGAAAGCCTACTC ((((((....)))..)))	41.1	-11
GAGGGCGGAAACGCCTTC ((.((((....)))).))	50.5	-13.8
GAGGGGCGAAAGCCGCTC (((.(((....))).)))	69.3	-30.6
GAGGGGGGAAACCCCTTC ((.((((....)))).))	53.5	-12.5
GAGGTCCGAAAGGAGCTC (((.(((....))).)))	69.3	-35.5
GAGGTCGCGAAAGCGCTC (((..(((....))))))	35.1	-9.53
GAGGTGCGAAAGCACTC (((.(((....))))))	48.3	-10
GAGGTGGGAAACCACCCC (.(((((....))))).)	44.6	-10.7
GAGGTGGGAAACTGCCTC ((((..(....)..))))	42.7	-31.5
GAGGTTACGAAAGTACTC (((..(((....))))))	27.9	-14.3
GAGGTTGGAAACAACTTC ((.((((....)))).))	43.4	-24
GAGTAAACGAAAGTTCTC (((..(((....))))))	30.1	-13.9
GAGTACGAAAGTAACTC ((((((....))).)))	45.4	-23.4
GAGTACGAAAGTAAGCTC ((((((....)))..)))	29.3	-14.9
GAGTACGAAAGTACCTC ((((((....))).)))	47	-14.5
GAGTACGAAAGTACTC ((((((....))))))	64.8	-35.7
GAGTACGAAAGTAGTCTC ((((((....)))..)))	49.2	-23.4
GAGTACGAAAGTATCTC ((((((....))).)))	41.9	-26.8
GAGTACGAAAGTATTCTC ((((((....)))..)))	42.6	-27.4
GAGTACGGAAACGTGTTC ((..(((....)))..))	22.2	-10.5
GAGTATACGAAAGTACTC (((..(((....))))))	34	-15.7
GAGTATCCGAAAGGACTC (((..(((....))))))	29.2	-14.2

Sequence	Tm [1] [°C]	folding enthalpy [2] [kcal/mol]
GAGTATGGAAACATACCC (.(((((....))))).)	31.4	-19.4
GAGTATGGAAACGTACTC (((((.(....).)))))	43.5	-33.1
GAGTCAGAAATGACTC ((((((....))))))	54.6	-25
GAGTCAGGAAACCGACTC (((((.(....).)))))	46.6	-36.8
GAGTCCGAAAGGAACCTC ((((((....)))..)))	33	-16.5
GAGTCCGAAAGGAGCCTC ((((((....)))..)))	34	-14.3
GAGTCCGAAAGGAGTCTC ((((((....)))..)))	54.5	-25.1
GAGTCCGCGAAAGCGCTC (((..(((....))))))	24.8	-7.6
GAGTCCGGAAACAGACTC (((((.(....).)))))	41.6	-31.1
GAGTCGCGAAAGCGCTC (((.(((....))))))	54.6	-15.4
GAGTCGGGAAACCGACCC (.(((((....))))).)	42	-10.8
GAGTCTGCGAAAGCACTC (((..(((....))))))	30.4	-14.8
GAGTCTGGAAACAGGCTC (((.(((....))).)))	52.2	-44
GAGTGCCCGAAAGGGCTC (((..(((....))))))	35.5	-6.67
GAGTGCGAAAGCACGCTC ((((((....)))..)))	66.7	-10.9
GAGTGCGAAAGCAGCTC ((((((....))).)))	51.3	-19.9
GAGTGCGAAAGCATACTC ((((((....)))..)))	43.1	-17.5
GAGTGCGGAAACGTACTC ((((.((....)).))))	53.9	-43.3
GAGTGGCGAAAGCCCCTC (((.(((....))).)))	48.3	-19.9
GAGTGGGAAACCACTC ((((((....))))))	60.7	-33.6
GAGTGGGCGAAAGCCCTC (((..(((....))))))	34	-8.27
GAGTGGGGAAACCCACCC (.(((((....))))).)	42.7	-12.2
GAGTGTACGAAAGTACTC (((..(((....))))))	32.8	-11.7

Sequence	Tm [1] [°C]	folding enthalpy [2] [kcal/mol]
GAGTGTGGAAACGCATTC ((.((.(....).)).))	28.5	-19
GAGTTACGAAAGTACTC (((.(((....))))))	43.2	-25.4
GAGTTACGAAAGTAGCTC (((.(((....))).)))	51.2	-34.5
GAGTTCCGAAAGGACCTC (((.(((....))).)))	47.2	-28.8
GAGTTCGGAAACAAACTC (((((.(....).)))))	34	-27.5
GAGTTGGGAAACCAATTC ((.((((....)))).))	40	-28.8
GAGTTGGGAAACTAGCTC (((.(.(....).).)))	29	-15
GAGTTTGCGAAAGCACTC (((..(((....))))))	34.1	-15.2
GAGTTTGGAAACAGACTC ((((.((....)).))))	41.1	-28.3
GAGTTTGGAAACGAATTC ((.((.(....).)).))	33.5	-18.4
GATAAACCGAAAGGTATC (((..(((....))))))	30	-13.9
GATAAAGGAAACTTTATC (((((((....)))))))	44.4	-31.7
GATAACGAAAGTTGATC ((((((....))).)))	27.6	-11.2
GATAACGGAAACGCTATC ((((.((....)).))))	34.4	-29.5
GATAAGGCGAAAGCCATC (((..(((....))))))	29.6	-9.19
GATAATGAAAATTATC ((((((....))))))	37.9	-20.5
GATACACGAAAGTGCATC (((.(((....))).)))	44.2	-23.7
GATACCCGAAAGGGATC (((.(((....))))))	42.1	-16.1
GATACCGAAAGGTACATC ((((((....)))..)))	26.9	-10.4
GATACCGAAAGGTATC ((((((....))))))	62.5	-38.6
GATACCGAAAGGTCAATC ((((((....)))..)))	21.7	-8.3
GATACCGAAAGGTTCATC ((((((....)))..)))	32	-12.4
